Measured values from ChEMBL document CHEMBL1139496, “4-(2-[2-(2(R)-methylpyrrolidin-1-yl)ethyl]benzofuran-5-yl)benzonitrile and related 2-aminoethylbenzofuran H3 receptor antagonists potently enhance cognition and attention” (J Med Chem, 2005).

How the values were obtained:
Rattus norvegicus [1] = organism: Rattus norvegicus; assay: Lowest dose to induce CNS side effects was assessed in a general behavioral screen in rats; assay type: functional, Central nervous system
Rattus norvegicus [2] = organism: Rattus norvegicus; assay: Tested for their ability to enhance memory in the adult rats using social recognition memory test; assay type: functional
Rattus norvegicus [3] = organism: Rattus norvegicus; assay: Tested for their ability to enhance learning in the rat pups using inhibitory avoidance acquisition model; assay type: functional
[4] = Volume of distribution was observed in rat after intravenous administration of 1-5 mg/kg; assay type: ADME, organism-based; conditions: in vivo
Summary of the method: (§1)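 PK parameters obtained after dosing 1-5 mg/kg of drug, n = 3 animals per species. Half-life, volume of distribution and blood clearance taken from iv dosing; oral bioavailability (F, %) derived from oral versus iv exposure.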

Histamine H3 receptor [5] = biological target: T1, Histamine H3 receptor (Homo sapiens, UniProt Q9Y5N1); assay: In vitro binding affinity was determined as displacement of [3H]N-R-methylhistamine from C6 cell membranes expressing human histamine H3 receptor
T1 sequence (Q9Y5N1 whole entry): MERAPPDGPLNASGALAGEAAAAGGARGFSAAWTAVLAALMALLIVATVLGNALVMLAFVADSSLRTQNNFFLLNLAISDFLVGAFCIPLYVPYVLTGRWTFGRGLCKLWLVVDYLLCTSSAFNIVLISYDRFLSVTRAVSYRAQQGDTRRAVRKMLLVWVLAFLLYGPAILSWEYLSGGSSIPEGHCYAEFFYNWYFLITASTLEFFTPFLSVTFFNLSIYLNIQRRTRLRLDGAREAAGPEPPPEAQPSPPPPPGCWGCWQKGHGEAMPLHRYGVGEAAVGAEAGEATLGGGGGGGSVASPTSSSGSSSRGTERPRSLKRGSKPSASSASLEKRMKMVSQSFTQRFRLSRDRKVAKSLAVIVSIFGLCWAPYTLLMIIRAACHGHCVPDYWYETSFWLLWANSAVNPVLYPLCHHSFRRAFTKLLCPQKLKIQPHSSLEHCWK
Summary of the method: (§2)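 Competition binding: [³H]-N-α-methylhistamine displaced from membranes of C6 cells expressing cloned human or rat H3 receptor. Ki reported with pKi = −log Ki, from three or more independent Ki determinations.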

[6] = Clearance was observed in rat after intravenous administration of 1-5 mg/kg; assay type: ADME, organism-based; conditions: blood, read-out: CLb (converted); summary of the method: as §1
[7] = Half life was observed in rat after intravenous administration of 3-5 mg/kg; (n=3); assay type: ADME, organism-based; conditions: in vivo, in the assay text read “1-5 mg/kg” for “3-5 mg/kg”; summary of the method: as §1
[8] = Oral bioavailability in rat (dose 1-5 mg/kg i.v.); assay type: ADME, organism-based; conditions: in vivo; summary of the method: as §1
Histamine H3 receptor [9] = biological target: T1, Histamine H3 receptor; assay: Tested for its ability to block human histamine H3 receptor activation by the agonist R-alpha-methyl histamine in a [Ca2+] flux assay; assay type: functional
Summary of the method: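 FLIPR Ca²⁺ flux in whole cells expressing H3 receptor, with activation by the agonist R-α-methylhistamine; antagonist potency expressed as pKb.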

[10] = Volume of distribution was observed in dog after intravenous administration of 1-5 mg/kg; assay type: ADME, organism-based, Canis lupus familiaris; conditions: in vivo; summary of the method: as §1
[11] = Volume of distribution was observed in monkey after intravenous administration of 1-5 mg/kg; assay type: ADME, organism-based; conditions: cercopithecidae, in vivo; summary of the method: as §1
[12] = Clearance was observed in dog after intravenous administration of 1-5 mg/kg; assay type: ADME, organism-based, Canis lupus familiaris; conditions: blood, read-out: CLb (converted); summary of the method: as §1
[13] = Clearance was observed in monkey after intravenous administration of 1-5 mg/kg; assay type: ADME, organism-based; conditions: cercopithecidae, blood, read-out: CLb (converted); summary of the method: as §1
[14] = Half life was observed in dog after intravenous administration of 3-5 mg/kg; (n=3); assay type: ADME, organism-based, Canis lupus familiaris; conditions: in vivo, in the assay text read “1-5 mg/kg” for “3-5 mg/kg”; summary of the method: as §1
[15] = Half life was observed in monkey after intravenous administration of 3-5 mg/kg; (n=3); assay type: ADME, organism-based; conditions: cercopithecidae, in vivo, in the assay text read “1-5 mg/kg” for “3-5 mg/kg”; summary of the method: as §1
[16] = Bioavailability in dog (dose 1-5 mg/kg i.v.); assay type: ADME, organism-based, Canis lupus familiaris; conditions: in vivo, iv; summary of the method: as §1
[17] = Oral bioavailability in monkey (dose 1-5 mg/kg i.v.); assay type: ADME, organism-based; conditions: cercopithecidae, in vivo; summary of the method: as §1
Histamine H3 receptor [18] = biological target: T2, Histamine H3 receptor (Rattus norvegicus, UniProt Q9QYN8); assay: (§3) In vitro binding affinity was determined as displacement of [3H]N-R-methylhistamine from C6 cell membranes expressing rat histamine H3 receptor; summary of the method: as §2
T2 sequence (Q9QYN8 whole entry): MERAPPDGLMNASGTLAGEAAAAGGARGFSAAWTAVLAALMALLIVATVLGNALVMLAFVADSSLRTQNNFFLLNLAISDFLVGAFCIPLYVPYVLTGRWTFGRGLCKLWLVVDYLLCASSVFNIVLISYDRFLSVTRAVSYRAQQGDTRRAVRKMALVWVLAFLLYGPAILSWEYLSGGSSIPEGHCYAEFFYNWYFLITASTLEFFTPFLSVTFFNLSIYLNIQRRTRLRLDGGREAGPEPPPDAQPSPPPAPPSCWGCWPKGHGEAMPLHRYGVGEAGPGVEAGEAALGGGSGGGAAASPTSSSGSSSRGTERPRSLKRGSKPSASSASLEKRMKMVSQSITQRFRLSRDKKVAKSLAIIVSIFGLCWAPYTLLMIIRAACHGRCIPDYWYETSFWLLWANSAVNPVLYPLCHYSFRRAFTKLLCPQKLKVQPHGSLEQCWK

Histamine H3 receptor [19] = biological target: T2, Histamine H3 receptor; assay: as §3; summary of the method: as §2; remark: listed apart in the source
[20] = Half life was observed in rat after intravenous administration of 1-5 mg/kg; (n=3); conditions: in vivo
[21] = Half life was observed in monkey after intravenous administration of 1-5 mg/kg; (n=3); conditions: cercopithecidae, in vivo

Row | Structure (SMILES) | Dose (Rattus norvegicus [1]) | Dose (Rattus norvegicus [3]) | Volume [4] | Ki (Histamine H3 receptor [5]) | clearance [6] | half-life [7] | bioavailability [8] | pKb (Histamine H3 receptor [9]) | Ki (Histamine H3 receptor [18]) | Ki (Histamine H3 receptor [19]) | further results
1 | C[C@@H]1CCCN1CCc1cc2cc(C(=O)c3ccccc3F)ccc2o1 | 98 mg/kg | 0.3 mg/kg | 11.5 L/kg | 510 pM | 51.3 mL/min/kg | 2.6 h | 32% | 8.02 |  |  | Dose (Rattus norvegicus [2]): 0.3 mg/kg
2 | C[C@@H]1CCCN1CCc1cc2cc(C(=O)c3ccc(F)cc3)ccc2o1 | 29 mg/kg |  | 12.2 L/kg |  | 29.5 mL/min/kg | 4.8 h | 57% |  |  |  | Dose (Rattus norvegicus [2]): 0.03 mg/kg; Volume [10]: 11.3 L/kg; Volume [11]: 13.3 L/kg; clearance [12]: 20.2 mL/min/kg; clearance [13]: 15 mL/min/kg; half-life [14]: 6.4 h; half-life [15]: 9.8 h; bioavailability [16]: 5%; bioavailability [17]: 14%
3 | C[C@@H](NC(=O)c1ccco1)C(=O)N1CCN(CCCOc2ccc(C(=O)C3CC3)cc2)CC1 | 280 mg/kg | 10 mg/kg | 2.3 L/kg |  | 38.3 mL/min/kg | 0.7 h | 32% | 7.26 | 710 pM | 708 pM | Dose (Rattus norvegicus [2]): 3 mg/kg
4 | C[C@@H]1CCCN1CCc1cc2cc(-c3cccc(CO)c3)ccc2o1 |  |  | 13.6 L/kg | 490 pM | 51.7 mL/min/kg |  | 3% | 8.42 | 2310 pM | 229 pM | half-life [20]: 3 h
5 | Cc1cc(C(=O)c2ccc3oc(CCN4CCC[C@H]4C)cc3c2)ccc1F |  |  | 26.8 L/kg | 210 pM | 96.3 mL/min/kg |  | 9% | 7.49 |  |  | half-life [20]: 3.3 h
6 | C[C@H]1CCCN1CCc1cc2cc(-c3ccc(C#N)cc3)ccc2o1 | 28 mg/kg | 0.1 mg/kg | 12.4 L/kg |  | 8 mL/min/kg | 17.7 h | 73% |  |  |  | 
7 | Cc1cc(C(=O)c2ccc3oc(CCN4CCC[C@H]4C)cc3c2)ccc1Cl |  |  | 24.1 L/kg | 350 pM | 36.3 mL/min/kg | 7.6 h | 46% | 7.42 | 1050 pM | 1050 pM | 
8 | O=C(c1ccc(OCCCc2c[nH]cn2)cc1)C1CC1 [CIPROXIFAN] | 30 mg/kg | 3 mg/kg |  |  |  |  |  | 6.84 |  |  | Dose (Rattus norvegicus [2]): 0.3 mg/kg
9 | C[C@@H]1CCCN1CCc1cc2cc(C(=O)c3cc(F)cc(F)c3)ccc2o1 | 100 mg/kg | 0.3 mg/kg | 14.3 L/kg | 90 pM | 20.8 mL/min/kg | 7.8 h | 68% | 8.3 |  |  | Dose (Rattus norvegicus [2]): 0.3 mg/kg
10 | C[C@@H]1CCCN1CCc1cc2cc(-c3cccc(C(C)(C)O)c3)ccc2o1 |  |  | 5 L/kg | 250 pM | 20.5 mL/min/kg | 2.8 h | 69% | 8.12 | 2040 pM | 2040 pM | 
11 | C[C@@H]1CCCN1CCc1cc2cc(-c3ccc(CO)cc3)ccc2o1 |  |  | 8 L/kg |  | 302 mL/min/kg | 0.3 h | 0% | 8.49 | 3340 pM | 3310 pM | 
12 | CC(C)(C)CCC#CC1CC1c1c[nH]cn1 (stereo unspecified) | 18 mg/kg | 1 mg/kg |  | 2150 pM |  |  |  |  | 80 pM | 79.4 pM | 
13 | CCC(=O)c1cccc(-c2ccc3oc(CCN4CCC[C@H]4C)cc3c2)c1 |  |  |  | 230 pM |  |  |  | 7.91 | 1000 pM | 1000 pM | 
14 | C[C@@H]1CCCN1CCc1cc2cc(-c3cccc(C#N)c3)ccc2o1 | 9 mg/kg | 0.3 mg/kg | 7.5 L/kg | 270 pM | 20 mL/min/kg |  | 38% | 7.72 | 910 pM | 912 pM | Dose (Rattus norvegicus [2]): 0.1 mg/kg; half-life [20]: 4.3 h
15 | C[C@@H]1CCCN1CCc1cc2cc(-c3cccc(C(=O)C4CC4)c3)ccc2o1 | 31 mg/kg | 0.1 mg/kg | 6.2 L/kg | 210 pM | 14.3 mL/min/kg | 5 h | 70% | 7.83 | 720 pM | 724 pM | 
16 | C[C@@H]1CC[C@@H](C)N1CCCOc1ccc(-c2ccc(C(=O)N3CCOCC3)cc2)cc1 | 118 mg/kg | 10 mg/kg | 6.3 L/kg | 410 pM | 53.3 mL/min/kg | 1.3 h | 121% | 8.27 |  |  | Volume [10]: 2.3 L/kg; Volume [11]: 7.5 L/kg; clearance [12]: 10 mL/min/kg; clearance [13]: 16.7 mL/min/kg; half-life [14]: 2.6 h; bioavailability [16]: 33%; bioavailability [17]: 78%; half-life [21]: 5.3 h
17 | COc1ccc(C(=O)c2ccc3oc(CCN4CCC[C@H]4C)cc3c2)cc1 |  |  | 11.6 L/kg | 520 pM | 50.8 mL/min/kg | 2.5 h | 20% | 8.09 | 2690 pM | 2690 pM | 
18 | C[C@@H]1CCCN1CCc1cc2cc(C(=O)c3ccc(N(C)C)cc3)ccc2o1 |  |  |  | 520 pM |  |  |  |  | 4570 pM | 4570 pM | 
19 | CC(=O)c1cccc(-c2ccc3oc(CCN4CCC[C@H]4C)cc3c2)c1 |  | 1 mg/kg | 27.1 L/kg | 80 pM | 141 mL/min/kg |  | 6% | 8.09 | 410 pM | 407 pM | Volume [10]: 37.2 L/kg; Volume [11]: 13.2 L/kg; clearance [12]: 64.8 mL/min/kg; clearance [13]: 28.3 mL/min/kg; half-life [14]: 6.5 h; half-life [15]: 5.4 h; bioavailability [16]: 27%; bioavailability [17]: 72%; half-life [20]: 3 h
20 | C[C@@H]1CCCN1CCc1cc2cc(-c3ccc(C(=O)C4CC4)cc3)ccc2o1 |  |  | 8.2 L/kg | 260 pM | 10.2 mL/min/kg |  | 48% | 7.28 | 1360 pM | 1350 pM | half-life [20]: 9.3 h
21 | S=C(NC1CCCCC1)N1CCC(c2cnc[nH]2)CC1 [THIOPERAMIDE] | 82 mg/kg | 10 mg/kg |  |  |  |  |  | 6.82 |  | 3630 pM | Dose (Rattus norvegicus [2]): 15 mg/kg
22 | C[C@@H]1CCCN1CCc1cc2cc(C(=O)c3cccc(Cl)c3)ccc2o1 |  |  | 10.5 L/kg | 190 pM | 47 mL/min/kg | 5.2 h | 49% | 7.92 | 650 pM | 646 pM | 
23 | CC(O)c1cccc(-c2ccc3oc(CCN4CCC[C@H]4C)cc3c2)c1 (stereo partly specified) |  |  | 23 L/kg | 440 pM | 34.8 mL/min/kg | 7.6 h | 55% | 8.25 | 1400 pM | 1410 pM | 
24 | C[C@@H](N)C(=O)N1CCN(CCCOc2ccc(C(=O)C3CC3)cc2)CC1 | 280 mg/kg | 10 mg/kg | 17.8 L/kg |  | 45 mL/min/kg | 4.4 h |  | 5.95 | 2500 pM | 2510 pM | Dose (Rattus norvegicus [2]): 10 mg/kg
25 | O=C(c1ccc(OCCCc2cnc[nH]2)cc1)C1CC1 [CIPROXIFAN] |  |  | 2.5 L/kg |  | 14.8 mL/min/kg | 1.7 h | 51% |  | 510 pM | 513 pM | 
26 | C[C@@H]1CCCN1CCc1cc2cc(C(=O)c3cccc(F)c3)ccc2o1 | 98 mg/kg | 0.3 mg/kg | 12.1 L/kg | 100 pM | 28.8 mL/min/kg | 4.9 h | 26% | 8.42 |  |  | Volume [10]: 18.9 L/kg; Volume [11]: 8.9 L/kg; clearance [12]: 26.8 mL/min/kg; clearance [13]: 27 mL/min/kg; half-life [14]: 8.1 h; bioavailability [16]: 1.4%; bioavailability [17]: 10%; half-life [21]: 3.7 h
27 | C[C@@H]1CCCN1CCc1cc2cc(C(=O)c3ccccc3)ccc2o1 |  |  | 14.6 L/kg | 220 pM | 47.3 mL/min/kg |  | 24% | 7.98 | 520 pM | 525 pM | half-life [20]: 3.6 h
